From ChEMBL document CHEMBL1152281, “2-Alkylamino- and alkoxy-substituted 2-amino-1,3,4-oxadiazoles-O-Alkyl benzohydroxamate esters replacements retain the desired inhibition and selectivity against MEK (MAP ERK kinase)” (Bioorg Med Chem Lett, 2008)
In brackets after ≈: the same amount, converted by molar mass. Each block holds one compound with its values, some of them ahead of it. Activity calls are given as the source filed them. No cut-off for these calls is given here.

Columns and labels:
[1] = Solubility in sodium phosphate buffer at pH 6.5 by HPLC
[2] = Metabolic stability in human liver microsomes assessed as half life
Colon 26 [3] = test: Antitumor activity against mouse Colon 26 cells implanted in mouse at 100 mg/kg, po administered BID on day 9 to day 15; assay type: functional
Mus musculus [4] = test: Toxicity in mouse Colon 26 cells implanted mouse assessed as body weight loss at 100 mg/kg, po administered BID on day 9 to day 15; assay type: organism-based; design: dose 100 mg/kg, route oral; conditions: in vivo
Procedure, shortened: (§1)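 Mice bearing subcutaneous Colon 26 tumours were gavaged daily or BID on days 9–15 (3 per group). Toxicity was taken as maximum treatment-related weight loss, expressed as percent of mean group weight at initial treatment, with the day of maximum loss recorded; a net weight gain is noted as "+". Vehicle was 5% EtOH + 5% Tween 80 in saline.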

Colon 26 [5] = test: Antitumor activity against mouse Colon 26 cells implanted in mouse assessed as <62 mg decrease in tumor mass at 100 mg/kg, po administered BID on day 9 to day 15; assay type: functional, organism-based; design: dose 100 mg/kg
Colon 26 [6] = test: Antitumor activity against mouse Colon 26 cells implanted in mouse assessed as 50% decrease in tumor mass at 100 mg/kg, po administered BID on day 9 to day 15; assay type: functional, organism-based; design: dose 100 mg/kg
Colon 26 [7] = test: Antitumor activity against mouse Colon 26 cells implanted in mouse at 50 mg/kg, po administered BID on day 9 to day 15; assay type: functional
Mus musculus [8] = test: Ex vivo inhibition of MEK in mouse Colon 26 cells implanted mouse assessed as suppression of ERK-phosphorylation at 12.5 mg/kg, po after 10 hrs by Western blot; assay type: functional, organism-based; design: dose 12.5 mg/kg
Procedure, shortened: (§2)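 Mice bearing subcutaneous colon 26 tumours received a single oral dose. At each time point tumours were excised, and p-ERK levels were measured by Western blot against vehicle-treated controls.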

Colon 26 [9] = test: Antitumor activity against mouse Colon 26 cells implanted in mouse at 200 mg/kg, po administered on day 9 to day 15; assay type: functional
Mus musculus [10] = test: Toxicity in mouse Colon 26 cells implanted mouse assessed as body weight loss at 150 mg/kg, po administered BID on day 9 to day 15; assay type: organism-based; design: dose 150 mg/kg, route oral; conditions: in vivo; procedure, shortened: as §1
Colon 26 [11] = test: Antitumor activity against mouse Colon 26 cells implanted in mouse assessed as <62 mg decrease in tumor mass at 300 mg/kg, po administered on day 9 to day 15; assay type: functional, organism-based; design: dose 300 mg/kg
Colon 26 [12] = test: Antitumor activity against mouse Colon 26 cells implanted in mouse assessed as <62 mg decrease in tumor mass at 50 mg/kg, po administered BID on day 9 to day 15; assay type: functional, organism-based; design: dose 50 mg/kg
Mus musculus [13] = test: Toxicity in mouse Colon 26 cells implanted mouse assessed as body weight loss at 300 mg/kg, po administered on day 9 to day 15; assay type: organism-based; design: dose 300 mg/kg, route oral; conditions: in vivo; procedure, shortened: as §1
Mus musculus [14] = test: Toxicity in mouse Colon 26 cells implanted mouse assessed as body weight loss at 200 mg/kg, po administered on day 9 to day 15; assay type: organism-based; design: dose 200 mg/kg, route oral; conditions: in vivo; procedure, shortened: as §1
Colon 26 [15] = test: Antitumor activity against mouse Colon 26 cells implanted in mouse at 150 mg/kg, po administered BID on day 9 to day 15; assay type: functional
Colon 26 [16] = test: Antitumor activity against mouse Colon 26 cells implanted in mouse at 300 mg/kg, po administered on day 9 to day 15; assay type: functional
Colon 26 [17] = test: Antitumor activity against mouse Colon 26 cells implanted in mouse assessed as <62 mg decrease in tumor mass at 100 mg/kg, po administered on day 9 to day 15; assay type: functional, organism-based; design: dose 100 mg/kg
Mus musculus [18] = test: Toxicity in mouse Colon 26 cells implanted mouse assessed as increase in body weight at 100 mg/kg, po administered on day 9 to day 15; assay type: organism-based; design: dose 100 mg/kg, route oral; conditions: in vivo; procedure, shortened: as §1
Mus musculus [19] = test: Toxicity in mouse Colon 26 cells implanted mouse assessed as increase in body weight at 100 mg/kg, po administered BID on day 9 to day 15; assay type: organism-based; design: dose 100 mg/kg, route oral; conditions: in vivo; procedure, shortened: as §1
Colon 26 [20] = test: Antitumor activity against mouse Colon 26 cells implanted in mouse assessed as 50% decrease in tumor mass at 50 mg/kg, po administered BID on day 9 to day 15; assay type: functional, organism-based; design: dose 50 mg/kg
Mus musculus [21] = test: Toxicity in mouse Colon 26 cells implanted mouse assessed as increase in body weight at 50 mg/kg, po administered BID on day 9 to day 15; assay type: organism-based; design: dose 50 mg/kg, route oral; conditions: in vivo; procedure, shortened: as §1
Colon 26 [22] = test: Antitumor activity against mouse Colon 26 cells implanted in mouse at 100 mg/kg, po administered on day 9 to day 15; assay type: functional
Mus musculus [23] = test: Ex vivo inhibition of MEK in mouse Colon 26 cells implanted mouse assessed as suppression of ERK-phosphorylation at 100 mg/kg, po after 10 hrs by Western blot; assay type: functional, organism-based; design: dose 100 mg/kg; procedure, shortened: as §2
Colon 26 [24] = test: Antitumor activity against mouse Colon 26 cells implanted in mouse assessed as <62 mg decrease in tumor mass at 150 mg/kg, po administered BID on day 9 to day 15; assay type: functional, organism-based; design: dose 150 mg/kg

SMILES: Fc1cc(I)ccc1Nc1c(-c2nnc(NCCCN3CCOCC3)o2)ccc(F)c1F
solubility [1]: < 3 µg/mL
half-life [2]: 40 min

SMILES: NCCNc1nnc(-c2ccc(F)c(F)c2Nc2ccc(I)cc2F)o1
solubility [1]: < 3 µg/mL
half-life [2]: 40 min

SMILES: CCN(CC)CCCNc1nnc(-c2ccc(F)c(F)c2Nc2ccc(I)cc2F)o1
solubility [1]: < 3 µg/mL
half-life [2]: 40 min

SMILES: COCCCNc1nnc(-c2ccc(F)c(F)c2Nc2ccc(I)cc2F)o1
solubility [1]: < 3 µg/mL
half-life [2]: 35 min

SMILES: Nc1nnc(-c2ccc(F)c(F)c2Nc2ccc(I)cc2F)o1
solubility [1]: < 3 µg/mL

SMILES: NCCCNc1nnc(-c2ccc(F)c(F)c2Nc2ccc(I)cc2F)o1
solubility [1]: 5.4 µg/mL (≈ 11 µM)
half-life [2]: 40 min

SMILES: O=C(NOCC1CC1)c1ccc(F)c(F)c1Nc1ccc(I)cc1Cl [CI-1040]
LCK (Colon 26 [3]): 0.1
Activity (Mus musculus [4]): 4.8%
Activity (Colon 26 [5]): inactive
Activity (Colon 26 [6]): inactive
half-life [2]: 8 min

SMILES: CNCCNc1nnc(-c2ccc(F)c(F)c2Nc2ccc(I)cc2F)o1
LCK (Colon 26 [7]): 0.1
Activity (Mus musculus [8]): Active
LCK (Colon 26 [3]): 0.2
LCK (Colon 26 [9]): 0.3
Activity (Mus musculus [10]): 4%
Activity (Colon 26 [11]): Active
Activity (Colon 26 [12]): inactive
Activity (Mus musculus [13]): 4.5%
Activity (Mus musculus [14]): 0.1%
LCK (Colon 26 [15]): 0.4
LCK (Colon 26 [16]): 0.3
solubility [1]: 6.7 µg/mL (≈ 13.7 µM)
Activity (Colon 26 [5]): Active
Activity (Colon 26 [17]): inactive
Activity (Mus musculus [18]): Toxic
Activity (Mus musculus [19]): Toxic
half-life [2]: 40 min
Activity (Colon 26 [20]): inactive
Activity (Mus musculus [21]): Toxic
LCK (Colon 26 [22]): 0
Activity (Mus musculus [23]): Active
Activity (Colon 26 [24]): Active

The next lines start with the values.

solubility [1]: < 3 µg/mL
half-life [2]: 40 min
SMILES: OCCCCCNc1nnc(-c2ccc(F)c(F)c2Nc2ccc(I)cc2F)o1

solubility [1]: < 3 µg/mL
half-life [2]: 40 min
SMILES: OCCCCNc1nnc(-c2ccc(F)c(F)c2Nc2ccc(I)cc2F)o1

solubility [1]: < 3 µg/mL
half-life [2]: 40 min
SMILES: OCCNc1nnc(-c2ccc(F)c(F)c2Nc2ccc(I)cc2F)o1

solubility [1]: < 3 µg/mL
half-life [2]: 40 min
SMILES: OCCCNc1nnc(-c2ccc(F)c(F)c2Nc2ccc(I)cc2F)o1
